Key:
[1] = system: FLCN-FNIP1 complex; experiment: Co-immunoprecipitation of GABARAP with FLCN-FNIP1; assay type: binding, human; settings: HEK293T cells, transfected 20 hours
[2] = system: HEK293T cells; experiment: LC3 lipidation / GFP-LC3B puncta, WT or ATG13_KO cells; assay type: cell-based, human; settings: for LC3 lipidation / puncta (in words): HEK293T WT or ATG13_KO, MK6-83 25 μM, C8 2 μM, AZD8055 1 μM
Method in brief: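 HEK293T cells in DMEM with 10% FBS and 1% penicillin/streptomycin at 37°C, 5% CO2, treated over a time course. Lysates denatured in Laemmli buffer at 100°C for 5 min. Immunoblot: primary antibodies in 5% BSA/TBS-0.2% Tween 20 overnight at 4°C; HRP secondaries at 1:20,000 for 1 h at room temperature. GFP-LC3B followed by time-lapse imaging.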

[3] = system: TFEB; experiment: TFEB activation / nuclear localization; assay type: cell-based
Method in brief: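 FNIP1/2_DKO HeLa expressing WT or LIR FNIP1 were stimulated with two TRPML1-activating agents (2 μM and 1 μM). TFEB was immunostained with primary antibody overnight at 4°C, then Alexa secondary (1:1000) with DAPI for 1 h at RT. TFEB nuclear localization was scored by high-content imaging, ≥1500 cells per condition. Values are means ± SD; unpaired t test.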

[4] = system: FNIP1/2_DKO HeLa cells; experiment: GPNMB protein level; assay type: cell-based; settings: prolonged treatment; WT or LIR FNIP1 in FNIP1/2_DKO HeLa
Method in brief: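 GPNMB, a TFEB/TFE3 target, was read by Western blot in FNIP1/2_DKO HeLa re-expressing WT or LIR-variant FNIP1 after prolonged stimulation to activate TRPML1. Cells were grown at 37°C in 5% CO2. Lysates were denatured in Laemmli buffer (100°C, 5 min). Primary antibody (1:1000 unless noted) was in 5% BSA/TBS-0.2% Tween 20, overnight at 4°C. HRP secondary was 1:20,000, 1 h at RT.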

[5] = system: FLCN-FNIP1 complex in HeLa cells; experiment: FLCN-FNIP recruitment to membrane fractions, Western blot; assay type: cell-based; settings: monensin 1uM, C8 2uM, 30 min; WT or TRPML1_KO HeLa
Method in brief: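 HeLa cells (WT or TRPML1_KO) grown in DMEM with 10% FBS and 1% penicillin/streptomycin at 37°C, 5% CO2. 1.5 × 10^6 cells plated the day before treatment. Membrane fractions prepared with a commercial kit and denatured in Laemmli buffer at 100°C for 5 min. Immunoblot: primary antibodies in 5% BSA/TBS-0.2% Tween 20 at 4°C overnight; HRP secondaries at 1:20,000 for 1 h at room temperature.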

[6] = system: primary bone marrow–derived macrophages (BMDMs); experiment: LC3 puncta in primary BMDMs, ATG16L1 WT or K490A; assay type: cell-based, mouse; settings: 1 hour

With “GABARAP: full-length human GABARAP (1 to 117), ATG8 family protein” the “interaction with FLCN-FNIP1 complex (in words)” value [1] was “interacts with GABARAP through LIR-dependent binding”.

For Cc1ccc(S(=O)(=O)Nc2ccccc2N2CCCCC2)s1 [MK6-83], the “LC3 lipidation / puncta (in words)” value [2] was “rapid conversion of LC3 from its cytoplasmic “I” form to the lipidated, punctate “II” form in both wild-type (WT) and autophagy-deficient cells (ATG13_KO)”.

With COc1ccc(-c2ccc3c(N4CCOC[C@@H]4C)nc(N4CCOC[C@@H]4C)nc3n2)cc1CO [AZD8055] the “TFEB activation versus ATG16L1 allele status (in words)” value ([3]; ATG16L1_KO HeLa reexpressing ATG16L1 variants) was “activated TFEB irrespective of ATG16L1 allele status”, the “TFEB activation / nuclear accumulation (in words)” value ([3]; HeLa) was “robust TFEB activation” and the “LC3 lipidation, sensitivity to BafA1 or PIK-III (in words)” value ([2]; BafA1 100 nM, PIK-III 5 μM) was “sensitive to the VPS34 inhibitor PIK-III and potentiated with the vacuolater ATPase (V-ATPase) inhibitor bafilomycin A1 (BafA1)”. The “LC3 lipidation / puncta (in words)” value [2] was “able to regulate LC3 lipidation in WT but not ATG13_KO cells” and the “GPNMB protein levels (in words)” value [4] was “largely suppressed”.

With CO/C1=C\C(C)=C\[C@@H](C)[C@@H](O)[C@@H](C)C/C(C)=C/C=C/[C@H](OC)[C@@H]([C@@H](C)[C@@H](O)[C@H](C)[C@@]2(O)C[C@@H](O)[C@H](C)[C@@H](C(C)C)O2)OC1=O [BafA1, bafilomycin A1] the “TFEB activation, effect of BafA1 cotreatment (in words)” value ([3]; BafA1 100 nM, acute, HeLa) was “sufficient to block TFEB activation by TRPML1 agonists; however, it did not affect TFEB activation upon mTOR inhibition”.

With CC[C@@]1([C@@H]2O[C@@H]([C@H]3O[C@@](O)(CO)[C@H](C)C[C@@H]3C)C[C@@H]2C)CC[C@H]([C@]2(C)CC[C@]3(C[C@H](O)[C@@H](C)[C@@H]([C@@H](C)[C@@H](OC)[C@H](C)C(=O)O)O3)O2)O1 [monensin] the “TFEB activation, FNIP1-LIR dependence (in words)” value ([3]; FNIP1-WT or FNIP1-LIR in FNIP1/2_DKO HeLa, monensin 1uM, 4 hr) was “regulated TFEB activation in an FNIP1-LIR domain–dependent manner” and the “FLCN-FNIP membrane recruitment (in words)” value [5] was “could induce FLCN-FNIP1 complex sequestration independently of TRPML1”.

CC1=CC(C)(C)N(C(=O)CN2C(=O)c3ccccc3C2=O)c2ccccc21 [ML-SA1] was tested, and the “LC3 puncta in BMDMs (in words)” value [6] was “unable to induce LC3 puncta in ATG16L1^K490A-expressing cells” and the “LC3 lipidation / puncta (in words)” value [2] was “rapid conversion of LC3 from its cytoplasmic “I” form to the lipidated, punctate “II” form in both wild-type (WT) and autophagy-deficient cells (ATG13_KO)”.

Reference: article PMC10938568 (Science Advances, 2021)
